Experimental data: ChEMBL document CHEMBL1129987, “Structure-based design of nonpeptidic HIV protease inhibitors: the sulfonamide-substituted cyclooctylpyramones” (J Med Chem, 1997)

What was measured:
[1] = test system: Human immunodeficiency virus 1; test: Antiviral activity in HIV-1 infected H9 cells; type: functional; settings: Human immunodeficiency virus 1, H9; read-out: ED50 (the source's name)
Summary of the method: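 H9 cells infected with HIV-1 IIIB at MOI about 0.005, spun down (200g, 10 min), resuspended at 8 × 10^5 cells/mL in RPMI Complete and mixed with compound; final DMSO 0.1%, triplicate per concentration. After 5 days at 37 °C in 5% CO2, supernatant p24 antigen was measured by ELISA. ED50 is the drug amount that reduces p24 by 50% versus DMSO drug-free controls.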

[2] = target: Human immunodeficiency virus type 1 protease (Human immunodeficiency virus 1, UniProt Q72874); test: Binding affinity against HIV-1 protease
[3] = Median cell culture toxic dose was evaluated against H9 cell line; type: ADME, cell-based; settings: human, H9 cells; read-out: CCTD50

Row | Compound | EC50 [1] [nM] | Ki [2] [nM] | CC50 [3] [nM]
1 | O=c1c2c(oc(O)c1C(c1cccc(NS(=O)(=O)c3cccc([N+](=O)[O-])c3)c1)C1CC1)CCCCCC2 (stereo not given) | 4200 | 4.7 | > 30000
2 | Cc1ccc(S(=O)(=O)Nc2cccc(C(c3c(O)c4c(oc3=O)CCCCCC4)C3CC3)c2)cc1 (stereo not given) | 3600 | 3.3 | > 30000
3 | CCCS(=O)(=O)Nc1cccc(C(c2c(O)c3c(oc2=O)CCCCCC3)C2CC2)c1 (stereo not given) |  | 4 | 
4 | O=c1c2c(oc(O)c1C(c1cccc(NS(=O)(=O)c3ccccc3C(F)(F)F)c1)C1CC1)CCCCCC2 (stereo not given) |  | 21 | > 30000
5 | CS(=O)(=O)Nc1cccc(C(c2c(O)c3c(oc2=O)CCCCCC3)C2CC2)c1 (stereo not given) |  | 11 | 
6 | CCCc1ccc(S(=O)(=O)Nc2cccc(C(c3c(O)c4c(oc3=O)CCCCCC4)C3CC3)c2)cc1 (stereo not given) |  | 11 | > 30000
7 | CC(C)C(c1cccc(NS(=O)(=O)c2ccc(C#N)cc2)c1)c1c(O)c2c(oc1=O)CCCCCC2 (stereo not given) | > 10000 | 5.9 | > 30000
8 | CC(C)C(c1cccc(NS(=O)(=O)c2cn(C)cn2)c1)c1c(O)c2c(oc1=O)CCCCCC2 (stereo not given) | 2500 | 0.5 | > 30000
9 | O=c1c2c(oc(O)c1C(c1cccc(NS(=O)(=O)c3ccccn3)c1)C1CC1)CCCCCC2 (stereo not given) | 4600 | 2.2 | > 30000
10 | CC(C)CC(c1cccc(NS(=O)(=O)c2cn(C)cn2)c1)c1c(O)c2c(oc1=O)CCCCCC2 (stereo not given) | 1300 | 0.086 | > 30000
11 | O=c1c2c(oc(O)c1C(c1cccc(NS(=O)(=O)c3cccc(C(F)(F)F)c3)c1)C1CC1)CCCCCC2 (stereo not given) | 3800 | 3 | > 30000
12 | CCCC(c1cccc(NS(=O)(=O)c2ccc(F)cc2)c1)c1c(O)c2c(oc1=O)CCCCCC2 (stereo not given) | 6300 | 2.1 | > 30000
13 | O=c1c2c(oc(O)c1C(c1cccc(NS(=O)(=O)c3ccc(OC(F)(F)F)cc3)c1)C1CC1)CCCCCC2 (stereo not given) | 3400 | 4 | > 30000
14 | O=c1c2c(oc(O)c1C(c1cccc(NS(=O)(=O)c3ccc(Cl)cc3)c1)C1CC1)CCCCCC2 (stereo not given) | 2000 | 2.5 | > 30000
15 | Cn1cnc(S(=O)(=O)Nc2cccc([C@H](c3c(O)c4c(oc3=O)CCCCCC4)C3CC3)c2)c1 |  | 0.08 | > 30000
16 | CCCCCCCCS(=O)(=O)Nc1cccc(C(c2c(O)c3c(oc2=O)CCCCCC3)C2CC2)c1 (stereo not given) |  | 6 | 
17 | CC(C)c1ccc(S(=O)(=O)Nc2cccc(C(c3c(O)c4c(oc3=O)CCCCCC4)C3CC3)c2)cc1 (stereo not given) |  | 13 | > 30000
18 | O=c1c2c(oc(O)c1C(c1cccc(NS(=O)(=O)c3cc(Cl)ccc3Cl)c1)C1CC1)CCCCCC2 (stereo not given) |  | 74 | > 30000
19 | O=c1c2c(oc(O)c1[C@H](c1cccc(NS(=O)(=O)c3ccccc3)c1)C1CC1)CCCCCC2 | 2600 |  | > 30000
20 | Cc1cccc(S(=O)(=O)Nc2cccc(C(c3c(O)c4c(oc3=O)CCCCCC4)C3CC3)c2)c1 (stereo not given) | 4000 | 5.3 | > 30000

Row | Compound | EC50 [1] [nM] | Ki [2] [nM] | CC50 [3] [nM]
21 | O=c1c2c(oc(O)c1C(c1cccc(NS(=O)(=O)c3ccccc3F)c1)C1CC1)CCCCCC2 (stereo not given) | 5900 | 11 | > 30000
22 | Cn1cnc(S(=O)(=O)Nc2cccc(C(c3c(O)c4c(oc3=O)CCCCCC4)C3CC3)c2)c1 (stereo not given) | 2700 | 1.6 | > 100000
23 | CS(=O)(=O)Nc1cccc(C(c2c(O)c3c(oc2=O)CCCCC3)C2CC2)c1 (stereo not given) |  | 120 | 
24 | N#Cc1ccc(S(=O)(=O)Nc2cccc(C(c3c(O)oc4c(c3=O)CCCCCC4)C3CC3)c2)nc1 (stereo not given) | 900 | 1 | > 30000
25 | O=c1c2c(oc(O)c1C(c1cccc(NS(=O)(=O)Cc3ccccc3)c1)C1CC1)CCCCCC2 (stereo not given) |  | 13 | 
26 | CC(C)CC(c1cccc(NS(=O)(=O)c2ccc(C#N)cc2)c1)c1c(O)c2c(oc1=O)CCCCCC2 (stereo not given) | 6100 | 1.5 | > 30000
27 | O=c1c2c(oc(O)c1C(c1cccc(NS(=O)(=O)CCc3ccccc3)c1)C1CC1)CCCCCC2 (stereo not given) |  | 3.9 | 
28 | Nc1ccc(S(=O)(=O)Nc2cccc(C(c3c(O)c4c(oc3=O)CCCCCC4)C3CC3)c2)cc1 (stereo not given) |  | 6.9 | > 30000
29 | CCC(c1ccccc1)c1c(O)c2ccccc2oc1=O (stereo not given) [PHENPROCOUMON] |  | 0.8 | 
30 | CCc1ccc(S(=O)(=O)Nc2cccc(C(c3c(O)c4c(oc3=O)CCCCCC4)C3CC3)c2)cc1 (stereo not given) |  | 5 | > 30000
31 | CC(C)CC(c1cccc(NS(=O)(=O)c2cccc3cccnc23)c1)c1c(O)c2c(oc1=O)CCCCCC2 (stereo not given) | > 10000 | 3.3 | > 30000
32 | CCCCC(c1cccc(NS(=O)(=O)c2ccc(F)cc2)c1)c1c(O)c2c(oc1=O)CCCCCC2 (stereo not given) | > 10000 | 6.1 | > 30000
33 | N#Cc1ccccc1S(=O)(=O)Nc1cccc(C(c2c(O)oc3c(c2=O)CCCCCC3)C2CC2)c1 (stereo not given) | > 10000 | 7.4 | > 30000
34 | O=c1c2c(oc(O)c1C(c1cccc(NS(=O)(=O)c3ccc([N+](=O)[O-])cc3)c1)C1CC1)CCCCCC2 (stereo not given) | 3100 | 2.7 | > 30000
35 | CCCC(c1cccc(NS(=O)(=O)c2ccc(C#N)cc2)c1)c1c(O)c2c(oc1=O)CCCCCC2 (stereo not given) | 3900 | 1.4 | > 30000
36 | O=c1c2c(oc(O)c1C(c1cccc(NS(=O)(=O)c3cccc(Cl)c3)c1)C1CC1)CCCCCC2 (stereo not given) | 3200 | 2.7 | > 30000
37 | O=c1c2c(oc(O)c1C(c1cccc(NS(=O)(=O)c3ncccn3)c1)C1CC1)CCCCCC2 (stereo not given) | 1700 | 0.8 | > 30000
38 | O=c1c2c(oc(O)c1[C@@H](c1cccc(NS(=O)(=O)c3ccccc3)c1)C1CC1)CCCCCC2 | > 10000 |  | > 30000
39 | CCS(=O)(=O)Nc1cccc(C(c2c(O)c3c(oc2=O)CCCCCC3)C2CC2)c1 (stereo not given) |  | 10 | 
40 | O=c1c2c(oc(O)c1C(c1ccccc1)C1CC1)CCCCCC2 (stereo not given) |  | 15 | 

Row | Compound | EC50 [1] [nM] | Ki [2] [nM] | CC50 [3] [nM]
41 | CCCCS(=O)(=O)Nc1cccc(C(c2c(O)c3c(oc2=O)CCCCCC3)C2CC2)c1 (stereo not given) |  | 4.6 | 
42 | CC(C)(C)OC(=O)NCCC(=O)Nc1cccc(C(c2c(O)c3c(oc2=O)CCCCCC3)C2CC2)c1 (stereo not given) | 33000 |  | 
43 | O=c1c2c(oc(O)c1C(c1cccc(NS(=O)(=O)c3ccc(Cl)cc3Cl)c1)C1CC1)CCCCCC2 (stereo not given) |  | 6.2 | > 30000
44 | CCCCOc1ccc(S(=O)(=O)Nc2cccc(C(c3c(O)c4c(oc3=O)CCCCCC4)C3CC3)c2)cc1 (stereo not given) |  | 18 | > 30000
45 | O=c1c2c(oc(O)c1C(c1cccc(NS(=O)(=O)c3ccc(C(F)(F)F)c(C(F)(F)F)c3)c1)C1CC1)CCCCCC2 (stereo not given) |  | 47 | > 30000
46 | CC(C)C(c1cccc(NS(=O)(=O)c2cccnc2)c1)c1c(O)c2c(oc1=O)CCCCCC2 (stereo not given) | > 10000 |  | > 30000
47 | CCS(=O)(=O)Nc1cccc(C(c2c(O)c3c(oc2=O)CCCCC3)C2CC2)c1 (stereo not given) |  | 63 | 
48 | C=CS(=O)(=O)Nc1cccc(C(c2c(O)oc3c(c2=O)CCCCCC3)C2CC2)c1 (stereo not given) |  | 18 | 
49 | O=c1c2c(oc(O)c1C(c1cccc(NS(=O)(=O)c3ccccc3Cl)c1)C1CC1)CCCCCC2 (stereo not given) |  | 9.3 | > 30000
50 | Cc1ccccc1S(=O)(=O)Nc1cccc(C(c2c(O)c3c(oc2=O)CCCCCC3)C2CC2)c1 (stereo not given) |  | 9.3 | > 30000
51 | Cc1cccc(C)c1S(=O)(=O)Nc1cccc(C(c2c(O)c3c(oc2=O)CCCCCC3)C2CC2)c1 (stereo not given) |  | > 200 | > 30000
52 | C=CS(=O)(=O)Nc1cccc(C(c2c(O)oc3c(c2=O)CCCCC3)C2CC2)c1 (stereo not given) |  | > 200 | 
53 | CC(C)S(=O)(=O)Nc1cccc(C(c2c(O)c3c(oc2=O)CCCCCC3)C2CC2)c1 (stereo not given) |  | 33 | 
54 | O=c1c2c(oc(O)c1C(c1cccc(S(=O)(=O)Nc3ccccc3)c1)C1CC1)CCCCCC2 (stereo not given) |  | 36 | 
55 | O=c1c2c(oc(O)c1C(c1cccc(NS(=O)(=O)c3ccccc3)c1)C1CC1)CCCCCC2 (stereo not given) | 5500 |  | > 30000
56 | O=c1c2c(oc(O)c1C(c1cccc(NS(=O)(=O)C3CCCCC3)c1)C1CC1)CCCCCC2 (stereo not given) |  | 3.6 | 
57 | O=c1c2c(oc(O)c1C(c1cccc(NS(=O)(=O)/C=C/c3ccccc3)c1)C1CC1)CCCCCC2 (stereo not given) |  | 3 | 
58 | O=c1c2c(oc(O)c1C(c1cccc(NS(=O)(=O)c3c(Cl)cccc3Cl)c1)C1CC1)CCCCCC2 (stereo not given) |  | > 200 | > 30000
